Source: ChEMBL document CHEMBL5032505, “Design, Synthesis, and Activity Evaluation of Stereoconfigured Tartarate Derivatives as Potential Anti-inflammatory Agents In Vitro and In Vivo” (J Med Chem, 2021)
Calls of active or inactive are those of the source. The calls are words filed in the database; no cut-off is given here.

Columns and labels:
[1] = biological target: T1, Prostaglandin G/H synthase 2 (Homo sapiens) (UniProt P35354)
T1 sequence (whole entry): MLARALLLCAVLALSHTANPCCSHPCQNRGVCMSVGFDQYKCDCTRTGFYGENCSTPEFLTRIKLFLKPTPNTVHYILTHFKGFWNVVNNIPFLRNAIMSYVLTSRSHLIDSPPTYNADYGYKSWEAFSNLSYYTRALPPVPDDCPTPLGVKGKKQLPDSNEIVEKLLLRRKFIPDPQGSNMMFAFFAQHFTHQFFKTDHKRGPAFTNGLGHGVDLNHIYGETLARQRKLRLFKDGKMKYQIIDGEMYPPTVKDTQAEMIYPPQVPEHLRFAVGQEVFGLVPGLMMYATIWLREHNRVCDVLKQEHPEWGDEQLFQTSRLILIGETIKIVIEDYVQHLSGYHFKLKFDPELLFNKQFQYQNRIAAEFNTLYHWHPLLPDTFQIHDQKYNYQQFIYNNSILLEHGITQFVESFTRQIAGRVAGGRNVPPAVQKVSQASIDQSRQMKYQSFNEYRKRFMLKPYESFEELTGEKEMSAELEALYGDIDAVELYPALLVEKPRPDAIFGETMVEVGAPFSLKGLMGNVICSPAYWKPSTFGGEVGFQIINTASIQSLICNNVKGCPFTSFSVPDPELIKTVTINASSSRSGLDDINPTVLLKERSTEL

[2] = biological target: T2, Prostaglandin G/H synthase 1 (Ovis aries) (UniProt P05979)
T2 sequence (whole entry): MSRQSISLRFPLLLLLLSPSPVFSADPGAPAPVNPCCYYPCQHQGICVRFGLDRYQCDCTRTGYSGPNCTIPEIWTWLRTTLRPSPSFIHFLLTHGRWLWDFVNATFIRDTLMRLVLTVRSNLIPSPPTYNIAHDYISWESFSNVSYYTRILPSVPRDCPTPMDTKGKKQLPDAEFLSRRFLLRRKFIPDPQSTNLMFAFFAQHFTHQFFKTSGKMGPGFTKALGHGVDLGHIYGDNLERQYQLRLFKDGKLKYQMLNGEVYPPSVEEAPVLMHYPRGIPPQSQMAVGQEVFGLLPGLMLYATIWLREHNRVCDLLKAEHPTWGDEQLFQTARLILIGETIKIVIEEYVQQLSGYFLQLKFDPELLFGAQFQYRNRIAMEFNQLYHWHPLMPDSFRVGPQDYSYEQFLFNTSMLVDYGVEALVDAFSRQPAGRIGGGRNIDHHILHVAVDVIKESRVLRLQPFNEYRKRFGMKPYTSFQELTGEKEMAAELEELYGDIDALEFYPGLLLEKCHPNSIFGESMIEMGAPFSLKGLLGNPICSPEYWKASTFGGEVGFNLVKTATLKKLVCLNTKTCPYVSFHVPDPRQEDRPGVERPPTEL

[3] = biological target: T1, Prostaglandin G/H synthase 2 (Homo sapiens); remark: listed apart in the source
Albumin = Albumin (Homo sapiens, UniProt P02768); assay: Binding affinity to HSA assessed as association constant at equilibrium by isothermal titration calorimetry
[4] = biological target: T2, Prostaglandin G/H synthase 1 (Ovis aries); remark: listed apart in the source
Mus musculus [5] = assay: Analgesic activity in Swiss albino mouse assessed as inhibition of acetic acid-induced writhing at 5 mg/kg, ip preincubated for 30 mins with substance P followed by compound addition for 30 mins prior to acetic acid challenge and measured after 30 mins; assay type: functional, organism-based; conditions: time 60.0 min
Mus musculus [6] = assay: Antiinflammatory activity in Swiss albino mouse model of carrageenan-induced paw edema assessed as reduction in paw thickness at 5 mg/kg, administered 30 mins prior to carrageenan challenge and measured upto 360 mins relative to control; assay type: functional; design: scale not given: the % may be the effect or the level left; conditions: time 390 min, 6.5 h
Procedure, shortened: (§1)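 100 μL freshly prepared 1% carrageenan injected into the subplantar hind paw, with indomethacin (10 mg/kg) or test compound given 30 min before. Dose–response arm used 0.5, 2.5, 5, 10, 20 mg/kg. Six animals per group. Paw thickness (mm) read at 15, 30, 60, 120, 180, 240, 300, 360 min. Result expressed as % decrease versus control.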

Mus musculus [7] = assay: Analgesic activity in Swiss albino mouse assessed as inhibition of acetic acid-induced writhing at 5 mg/kg, ip preincubated for 30 mins with L-arginine followed by compound addition for 30 mins prior to acetic acid challenge and measured after 30 mins; assay type: functional, organism-based; conditions: time 60.0 min
Mus musculus [8] = assay: Antiinflammatory activity against Swiss albino mouse assessed as reduction in carragenan-induced paw edema at 10 mg/kg treated 30 mins prior to carrageenan challenge and measured upto 360 mins relative to control; assay type: functional; design: scale not given: the % may be the effect or the level left; conditions: time 390 min, 6.5 h
Procedure, shortened: as §1

[9] = biological target: T1, Prostaglandin G/H synthase 2 (Homo sapiens); remark: listed apart in the source
[10] = biological target: T1, Prostaglandin G/H synthase 2 (Homo sapiens); remark: listed apart in the source

Chain of Albumin (P02768 whole entry): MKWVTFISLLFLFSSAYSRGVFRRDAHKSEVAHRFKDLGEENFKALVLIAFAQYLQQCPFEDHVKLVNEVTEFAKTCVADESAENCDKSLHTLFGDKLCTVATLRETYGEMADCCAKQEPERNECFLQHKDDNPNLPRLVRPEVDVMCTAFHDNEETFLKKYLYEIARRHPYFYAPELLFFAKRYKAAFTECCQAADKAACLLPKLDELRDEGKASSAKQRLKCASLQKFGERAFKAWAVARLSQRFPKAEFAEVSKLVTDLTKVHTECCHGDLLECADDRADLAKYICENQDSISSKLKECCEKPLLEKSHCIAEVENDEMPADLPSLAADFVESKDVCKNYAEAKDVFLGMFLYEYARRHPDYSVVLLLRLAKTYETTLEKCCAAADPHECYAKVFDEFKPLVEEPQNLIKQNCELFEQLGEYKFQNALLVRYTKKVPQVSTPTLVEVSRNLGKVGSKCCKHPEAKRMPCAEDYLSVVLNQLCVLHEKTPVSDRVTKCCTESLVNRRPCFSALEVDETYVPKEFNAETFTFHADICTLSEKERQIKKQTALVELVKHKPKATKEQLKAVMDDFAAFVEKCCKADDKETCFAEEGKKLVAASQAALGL

Ka [1]: 6.07 10^5/M
deltaH [2]: -600 kcal/mol
TdeltaS [3]: -2.57 kcal/mol
Ka (Albumin): 11800 M⁻¹
deltaG [4]: -5.02 kcal/mol
deltaH (Glycine max): -9.99 kcal/mol
deltaG [9]: -7.88 kcal/mol
deltaH [10]: -10.5 kcal/mol
Structure (SMILES): O=C(O)Cn1nncc1CO[C@@H](C(=O)O)[C@@H](OCc1cnnn1CC(=O)O)C(=O)O
Activity (Mus musculus [5]): inactive
Activity (Mus musculus [6]): 33%
Activity (Mus musculus [7]): Active
Activity (Mus musculus [8]): 36.5%
